Screens deposited in PubChem BioAssay by several laboratories.
ERb coact inh: blocks coactivator binding to human estrogen receptor beta; TR-FRET ER-beta LBD / SRC1-Cy5 peptide binding; receptor agonist-loaded with 1 µM estradiol; inhibition, % at 25.6 µM; actives 1.3% (n = 86,000); AID 633;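 active = compounds whose percent inhibition of the receptor-coactivator binding signal exceeds about 50% in the single-dose screen, limit read from the data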;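 note: 0% = receptor plus peptide wells without compound and 100% = peptide-only wells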
Target sequence (Q92731 whole entry, looked up, the tested form may be a part): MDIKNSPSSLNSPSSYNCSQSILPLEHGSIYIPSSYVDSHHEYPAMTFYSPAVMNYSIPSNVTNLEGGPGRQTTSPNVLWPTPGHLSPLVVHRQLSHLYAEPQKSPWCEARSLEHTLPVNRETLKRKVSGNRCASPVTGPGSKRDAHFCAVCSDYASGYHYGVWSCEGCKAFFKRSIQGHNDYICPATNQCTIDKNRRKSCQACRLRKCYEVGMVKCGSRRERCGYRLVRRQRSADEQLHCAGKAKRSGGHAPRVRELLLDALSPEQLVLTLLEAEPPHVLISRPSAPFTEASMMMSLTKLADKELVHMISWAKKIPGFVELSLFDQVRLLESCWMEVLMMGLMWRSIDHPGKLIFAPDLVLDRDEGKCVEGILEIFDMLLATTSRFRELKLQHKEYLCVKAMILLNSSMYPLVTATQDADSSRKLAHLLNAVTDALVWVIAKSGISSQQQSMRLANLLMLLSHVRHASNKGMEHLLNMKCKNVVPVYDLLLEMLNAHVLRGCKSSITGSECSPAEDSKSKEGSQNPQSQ
HUVEC prolif 384: blocks proliferation of human endothelial cells; HUVEC proliferation, CellTiter-Glo luminescence, 72 h; hits give low values; viability, % at 10 µM (by protocol); actives 1.1% (n = 86,000); AID 648;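 active = viability at or below 30%; inactive = viability above 30%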;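 note: 100% = median luminescence of DMSO-only cell control wells on each plate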
ERa SRC1 pot: ER-alpha (human) coactivator binding potentiation. actives 1.3% (n = 86,000). P03372. TR-FRET ERalpha-LBD/SRC-Cy5 coactivator binding, 2 h; 100 = basal binding, no effect. coactivator binding (% of control), % at 25.6 µM; in the data active = activity above about 200%;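 note: binding measured in presence of low estradiol as agonist stimulus; 0% = peptide alone without receptor and 100% = receptor with peptide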
ERa coact inh: blocks coactivator binding to human estrogen receptor alpha. inhibition, % at 25.6 µM. actives 1.7% (n = 86,000). P03372. TR-FRET ER-alpha LBD / SRC-1 peptide, estradiol-bound; in the data active = inhibition above about 50%;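 note: 0% = receptor plus peptide control and 100% = peptide only without receptor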
H69AR inhibit: blocks growth of human H69AR lung tumor cells; AID 598; H69AR lung tumor viability, ATP luminescence, 72 h; hits give low values; actives 6% (n = 85,000); viability, % at 10 µM;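 active = viability at or below 40%; inactive = viability above 40%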;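 note: multidrug resistant small cell line overexpressing MRP-1 efflux transporter; 100% = mean luminescence of untreated control wells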
Fibroblast inh: blocks proliferation of human lung fibroblasts | LL 47 human lung fibroblast viability, ATP luminescence; hits give low values | actives 1.1% (n = 85,000) | viability, % at 10 µM;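 active = viability at or below 50% in the single dose screen; inactive = viability above 50%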;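 note: compound exposure lasted 72 h before the ATP readout; 100% = median luminescence of untreated cell-only wells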
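Test system: LL 47 human lung fibroblasts / Incubation: 72 h compound exposure at 37 °C after overnight plating / Technique: luminescent ATP detection, CellTiter-Glo / Compound dosing: 0.1% DMSO in all compound wells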
* hit, by the source's call; . = no result given; [ ] = dose if it differs, or a comment. Hits are enriched below; roughly 9.2% of the tested compounds scored in any of these assays.

SMILES | ERb coact inh | HUVEC prolif 384 | ERa SRC1 pot | ERa coact inh | H69AR inhibit | Fibroblast inh
COC(=O)c1cccc(COC(=O)c2ccc(CS(=O)(=O)c3ccc(C)cc3)cc2)c1 | 20.1 | 75.7 | 139.1 | 34.1 | 65.8 | 95.2
CCOC(=O)n1c(=O)oc2ccc(Cl)cc21 | 0.5 | 67.9 | 100.5 | -5.4 | 38.2* | 94.6
CC(=O)C1=C(C)NC(SCC(=O)c2ccccc2)=C(C#N)C1c1ccco1 (configuration not stated) | 19.0 | 72.2 | 99.6 | 4.9 | 62.9 | .
CS(=O)(=O)c1ncc(Cl)c(C(=O)Nc2ccc(N3CCOCC3)cc2)n1 | 30.9 | 36.7 | 93.6 | 14.6 | 0.2* | .
CCOC(=O)C1=C(CN2CCCCC2)NC(=O)NC1c1cc(C)ccc1C (configuration not stated) | -9.5 | 109.2 | 93.2 | 1.4 | 74.3 | 103.1
COc1ccc(OC)c(-n2c(N)c(C(=O)NCC3CCCO3)c3nc4ccccc4nc32)c1 (configuration not stated) | 7.2 | 74.0 | 102.4 | 8.9 | 49.4 | 96.3
CCOc1ccc2nc(NC(=O)C3CCN(c4cnccn4)CC3)sc2c1 | -4.9 | 91.3 | 96.6 | -7.0 | 33.7* | 99.1
Cn1cnnc1SCC(=O)Nc1sccc1C#N | 18.9 | 91.4 | 73.5 | 28.2 | 96.7 | 104.1
CCCSc1nc(NCc2ccco2)c2c3c(sc2n1)COC(C)(C)C3 | 20.0 | 87.8 | 92.0 | 0.9 | 33.6* | 102.3
O=C(NCc1ccco1)c1cccc(NC(=O)c2ccccc2)c1 | 7.5 | 63.9 | 109.1 | -6.9 | 71.5 | 98.8
CC(N=Cc1cccc(O)c1O)c1ccccc1 (configuration not stated) | 57.7*[fluorescence artefact?] | 60.6 | 83.5 | 17.1 | 52.8 | 73.2
CN(C)CCCN1C(=O)C(O)=C(C(=O)c2cc3ccccc3o2)C1c1ccccn1 (configuration not stated) | 9.9 | 104.6 | 91.1 | -1.4 | 91.2 | 101.3
CCCCn1c(Cc2ccccc2)nnc1SCC(=O)Nc1cc(C)on1 | 31.9 | 106.5 | 104.6 | 34.2 | 105.0 | 98.0
C=CCN(CC=C)CC(=O)Nc1ccc(S(N)(=O)=O)cc1 | 4.2 | 94.4 | 122.8 | -1.9 | 84.8 | 104.5
Cc1ccc2nc(/C(C#N)=C/c3cn[nH]c3-c3ccc(F)cc3)[nH]c2c1 | -13.2 | 59.2 | 97.5 | -11.7 | 14.0* | 86.6
O=C(CN1CCCCC1)N1CCCc2c1c(=O)oc1ccc(OCc3ccccc3)cc21 | -5.2 | 83.7 | 326.6*[fluorescence artefact?] | 0.9 | 76.8 | 73.6
CCOC(=O)c1c(C)n(C)c2ccc(OC(C)=O)cc12 | -20.7 | 83.6 | 99.0 | -21.8 | 87.8 | 96.9
O=C(CCN1C(=O)CSC1=O)Nc1ccccc1 | 9.6 | 108.6 | 90.5 | 6.8 | 98.8 | 103.1
CCn1cc([N+](=O)[O-])c(C(=O)N2N=C(c3ccc4ccccc4c3)CC2c2cc(Br)ccc2O)n1 (configuration not stated) | 51.0*[fluorescence artefact?] | 10.1* | 103.9 | 41.1 | 14.0* | 87.6
O=C(Nc1ccc(N2CCOCC2)cc1)c1ccncc1 | 20.1 | 105.3 | 84.5 | -2.2 | 116.0 | 101.8
COc1ccc(-n2nnnc2-c2cccc(OC)c2)cc1 | -10.6 | 49.3 | 111.5 | -4.6 | 25.7* | 58.1
COc1ccccc1N1CCN(S(=O)(=O)c2cccc(F)c2)CC1 | 6.5 | 96.5 | 94.3 | 6.5 | 93.6 | 101.4
Cc1ccc(NC(=O)Cn2cnc3c(=O)n(C)c(=O)n(C)c32)c(C)c1 | -7.9 | 100.5 | 114.1 | -8.9 | 93.1 | 94.3
CCCNc1nc(Nc2ccc(C)cc2)nc(N2CCCC2)n1 | 1.5 | 30.4 | 99.7 | -3.9 | 35.4* | 65.6
Cc1cc(C(=O)CSc2nnnn2C)c(C)n1CCc1ccc(F)cc1 | 8.4 | 80.2 | 97.2 | 10.6 | 86.8 | 88.1
SMILES | ERb coact inh | HUVEC prolif 384 | ERa SRC1 pot | ERa coact inh | H69AR inhibit | Fibroblast inh
O=C(/C=C/c1ccccc1)NC(=S)NNC(=O)Cc1cccs1 | -0.5 | 71.4 | 101.6 | 4.4 | 50.4 | 100.4
COc1ccccc1-n1c(C)cc(C=O)c1C | 1.6 | 97.0 | 92.0 | 2.6 | 81.9 | 95.4
Cc1cc(C)cc(-n2c(=O)c3sccc3n(CC(=O)NCc3ccco3)c2=O)c1 | 79.9*[fluorescence artefact?] | 102.0 | 103.5 | -2.0 | 95.1 | 96.6
COc1ccc(N=CC2=C(O)c3ccccc3C2=O)cc1 | 3.0 | 83.2 | 85.6 | 23.1 | 34.9* | 104.5
Cc1cc(C)c2cc(C(c3nnnn3C3CCCC3)N3CCOCC3)c(=O)[nH]c2c1 (configuration not stated) | -8.9 | 99.4 | 111.5 | 19.3 | 35.5* | 97.4
COc1cccc(-n2c(C)nnc2SCC(=O)Nc2ccccc2N2CCOCC2)c1 | -1.7 | 79.8 | 105.1 | -5.1 | 85.4 | 93.4
COc1cccc(/C=C/C(=O)c2ccc[nH]2)c1 | -15.8 | 76.1 | 99.8 | -6.0 | 19.0* | 77.3
COc1ccccc1N1CCN(c2nc(C)nc3c2oc2ccccc23)CC1 | 1.6 | 43.4 | 100.6 | 5.4 | 41.4 | 53.4
COc1ccc(-c2nsc(SCC(=O)Nc3cc(C)on3)n2)cc1 | 10.7 | 90.9 | 241.1*[fluorescence artefact?] | 2.9 | 97.5 | 95.5
O=C1N=C(c2ccccc2)S/C1=C\c1cccs1 | 22.5 | 85.4 | 111.8 | 56.6*[fluorescence artefact?] | 97.5 | 99.8
Cc1n[nH]c(C)c1CCc1nc2c3ccccc3nc(SCC(=O)Nc3ccccc3F)n2n1 | 58.7*[fluorescence artefact?] | 98.5 | 181.0 | 72.6*[fluorescence artefact?] | 81.3 | 99.1
O=C(CN1CCN(c2ccccc2)CC1)Nc1ccc(Oc2ccccc2)cc1 | -6.3 | 113.1 | 103.2 | 1.2 | 97.5 | 98.4
CCc1ccc(NC(=O)CSC2=C(C#N)C(c3ccco3)C3=C(CCCC3=O)N2)cc1 (configuration not stated) | 8.3 | 86.3 | 123.3 | -4.4 | 88.5 | 94.0
Cc1ccc2nc(N3CCN(S(=O)(=O)c4ccc(C)c(Cl)c4)CC3)c(C#N)cc2c1 | 50.1*[fluorescence artefact?] | 111.1 | 243.9*[fluorescence artefact?] | 48.0 | 98.6 | 101.1
COC(=O)c1ccc(COc2ccc3c4c(c(=O)oc3c2)CCC4)o1 | 18.6 | 88.2 | 239.9*[fluorescence artefact?] | 36.9 | 98.2 | 100.8
Cc1ccc(-c2csc3ncn(-n4c(C)ccc4C)c(=O)c23)o1 | 9.3 | 94.1 | 86.5 | 1.1 | 75.4 | 85.6
